Test [1] relates to A549. Kind of test: Growth inhibition of human A549 cells at 50 uM after 72 hrs by Alamar blue staining based fluorescence assay. Type of test: functional, cell-based. The procedure, abridged:
(§1)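 A549 or MDA-MB-231 cells seeded at 2 × 10^3 per well, left 24 h at 37 °C, then given compounds in medium for 72 h at 37 °C, 5% CO2. AlamarBlue added for a further 3 h at 37 °C; fluorescence read at ex 540/em 590 nm and % growth calculated from it. A549 in RPMI1640/10% FBS; MDA-MB-231 in L-15 with 2 mM glutamine/10% FBS.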
In general terms: Alamar Blue is a resazurin reagent that responds to reducing activity.

The target of test [2] is T1, Lysine-specific demethylase 3A (Homo sapiens) (UniProt Q9Y4C1).
T1 sequence (whole entry): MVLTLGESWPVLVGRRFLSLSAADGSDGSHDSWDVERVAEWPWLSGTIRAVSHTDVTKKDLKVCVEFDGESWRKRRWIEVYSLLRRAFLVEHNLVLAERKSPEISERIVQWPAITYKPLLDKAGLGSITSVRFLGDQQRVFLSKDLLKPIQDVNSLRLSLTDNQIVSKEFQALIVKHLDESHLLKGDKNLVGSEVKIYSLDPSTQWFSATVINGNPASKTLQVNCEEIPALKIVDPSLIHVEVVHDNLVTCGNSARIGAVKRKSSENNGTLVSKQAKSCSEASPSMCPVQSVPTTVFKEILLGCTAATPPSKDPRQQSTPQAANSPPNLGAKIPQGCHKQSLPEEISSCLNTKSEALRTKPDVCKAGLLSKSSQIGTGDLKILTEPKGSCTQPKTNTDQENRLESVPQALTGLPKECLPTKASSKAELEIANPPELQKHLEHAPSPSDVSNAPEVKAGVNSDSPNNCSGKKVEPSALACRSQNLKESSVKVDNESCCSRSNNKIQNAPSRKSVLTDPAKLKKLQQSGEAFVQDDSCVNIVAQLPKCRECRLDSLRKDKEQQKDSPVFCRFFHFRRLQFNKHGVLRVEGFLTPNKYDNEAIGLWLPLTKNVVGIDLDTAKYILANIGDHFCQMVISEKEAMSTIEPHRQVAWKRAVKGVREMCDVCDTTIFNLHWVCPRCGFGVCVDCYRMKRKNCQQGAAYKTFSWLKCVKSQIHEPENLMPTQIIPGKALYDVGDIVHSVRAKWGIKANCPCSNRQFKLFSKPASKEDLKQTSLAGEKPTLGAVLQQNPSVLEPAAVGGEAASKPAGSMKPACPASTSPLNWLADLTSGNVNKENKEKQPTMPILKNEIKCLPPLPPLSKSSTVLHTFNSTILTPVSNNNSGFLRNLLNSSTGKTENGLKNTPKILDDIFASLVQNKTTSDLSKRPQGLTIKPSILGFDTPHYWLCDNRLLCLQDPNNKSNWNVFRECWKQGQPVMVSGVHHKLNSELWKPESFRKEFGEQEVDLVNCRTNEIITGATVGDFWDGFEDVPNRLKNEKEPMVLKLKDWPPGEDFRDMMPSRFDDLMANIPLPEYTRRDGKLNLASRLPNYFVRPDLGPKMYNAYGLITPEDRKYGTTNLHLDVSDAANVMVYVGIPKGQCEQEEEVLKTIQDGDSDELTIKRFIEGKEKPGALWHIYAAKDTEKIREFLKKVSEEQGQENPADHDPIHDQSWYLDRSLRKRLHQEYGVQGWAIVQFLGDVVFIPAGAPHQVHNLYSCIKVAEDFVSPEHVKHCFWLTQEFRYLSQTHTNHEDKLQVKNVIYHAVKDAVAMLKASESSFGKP
Kind of test: Inhibition of human N-terminal FLAG-tagged KDM3A (2 to 1321 residues) expressed in baculovirus infected Sf9 insect cells at 50 uM using H3(1-21)K9(Me1)-GGK(Biotin)/2-OG as substrate measured after 1 hr by Alphalisa assay relative to control. The procedure, abridged: (§2)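 AlphaLISA demethylase assay in 50 mM HEPES pH 7.5, 0.1% BSA, 0.01% Tween 20 with DMSO. Enzyme and inhibitor combined, then peptide plus 2-OG (50 µM), Fe(II) (5 µM) and ascorbate (100 µM) in the added mix; 1 h at room temperature with shaking.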
For orientation: Bead proximity is the source of the signal in Alpha formats.

Test [3] has as its system A549. Kind of test: Growth inhibition of human A549 cells after 72 hrs by Alamar blue staining based fluorescence assay. Type of test: functional. The note with it: A549, 72 h. The essentials:
as §1

For test [4], the target named is Lysine-specific demethylase 5A (Homo sapiens, UniProt P29375). Kind of test: Inhibition of human C-terminal FLAG-tagged KDM5A (1 to 1090 residues) expressed in baculovirus infected Sf9 insect cells using H3(1-21)K4(Me3)-GGK(Biotin)/2-OG as substrate measured after 1 hr by Alphalisa assay. The procedure, abridged:
as §2

Test [5] concerns the target Lysine-specific demethylase 5C (Homo sapiens, UniProt P41229). Kind of test: Inhibition of full-length human N-terminal FLAG/His-tagged KDM5C (2 to 1560 residues) expressed in baculovirus infected Sf9 insect cells using H3(1-21)K4(Me3)-GGK(Biotin)/2-OG as substrate measured after 1 hr by Alphalisa assay. The procedure, abridged: as §2

The structures appear in SMILES notation. Active and inactive are the calls of the source. The rule behind the calls is not given here.

Consider four compounds from ChEMBL document CHEMBL4422684, “Identification of novel lysine demethylase 5-selective inhibitors by inhibitor-based fragment merging strategy” (Bioorg Med Chem, 2019).

Usually inhibition stands for the share of the control response that was lost under treatment. Read a high inhibition as a strong effect. For orientation: GI50 means the concentration that inhibits growth by half. A higher GI50 goes with less potent growth inhibition. By IC50 is commonly meant the concentration at which inhibition is half-maximal. Low readings indicate higher potency, high ones lower potency.

Lysine-specific demethylase 5C, sequence (P41229 whole entry, the tested form may be a part): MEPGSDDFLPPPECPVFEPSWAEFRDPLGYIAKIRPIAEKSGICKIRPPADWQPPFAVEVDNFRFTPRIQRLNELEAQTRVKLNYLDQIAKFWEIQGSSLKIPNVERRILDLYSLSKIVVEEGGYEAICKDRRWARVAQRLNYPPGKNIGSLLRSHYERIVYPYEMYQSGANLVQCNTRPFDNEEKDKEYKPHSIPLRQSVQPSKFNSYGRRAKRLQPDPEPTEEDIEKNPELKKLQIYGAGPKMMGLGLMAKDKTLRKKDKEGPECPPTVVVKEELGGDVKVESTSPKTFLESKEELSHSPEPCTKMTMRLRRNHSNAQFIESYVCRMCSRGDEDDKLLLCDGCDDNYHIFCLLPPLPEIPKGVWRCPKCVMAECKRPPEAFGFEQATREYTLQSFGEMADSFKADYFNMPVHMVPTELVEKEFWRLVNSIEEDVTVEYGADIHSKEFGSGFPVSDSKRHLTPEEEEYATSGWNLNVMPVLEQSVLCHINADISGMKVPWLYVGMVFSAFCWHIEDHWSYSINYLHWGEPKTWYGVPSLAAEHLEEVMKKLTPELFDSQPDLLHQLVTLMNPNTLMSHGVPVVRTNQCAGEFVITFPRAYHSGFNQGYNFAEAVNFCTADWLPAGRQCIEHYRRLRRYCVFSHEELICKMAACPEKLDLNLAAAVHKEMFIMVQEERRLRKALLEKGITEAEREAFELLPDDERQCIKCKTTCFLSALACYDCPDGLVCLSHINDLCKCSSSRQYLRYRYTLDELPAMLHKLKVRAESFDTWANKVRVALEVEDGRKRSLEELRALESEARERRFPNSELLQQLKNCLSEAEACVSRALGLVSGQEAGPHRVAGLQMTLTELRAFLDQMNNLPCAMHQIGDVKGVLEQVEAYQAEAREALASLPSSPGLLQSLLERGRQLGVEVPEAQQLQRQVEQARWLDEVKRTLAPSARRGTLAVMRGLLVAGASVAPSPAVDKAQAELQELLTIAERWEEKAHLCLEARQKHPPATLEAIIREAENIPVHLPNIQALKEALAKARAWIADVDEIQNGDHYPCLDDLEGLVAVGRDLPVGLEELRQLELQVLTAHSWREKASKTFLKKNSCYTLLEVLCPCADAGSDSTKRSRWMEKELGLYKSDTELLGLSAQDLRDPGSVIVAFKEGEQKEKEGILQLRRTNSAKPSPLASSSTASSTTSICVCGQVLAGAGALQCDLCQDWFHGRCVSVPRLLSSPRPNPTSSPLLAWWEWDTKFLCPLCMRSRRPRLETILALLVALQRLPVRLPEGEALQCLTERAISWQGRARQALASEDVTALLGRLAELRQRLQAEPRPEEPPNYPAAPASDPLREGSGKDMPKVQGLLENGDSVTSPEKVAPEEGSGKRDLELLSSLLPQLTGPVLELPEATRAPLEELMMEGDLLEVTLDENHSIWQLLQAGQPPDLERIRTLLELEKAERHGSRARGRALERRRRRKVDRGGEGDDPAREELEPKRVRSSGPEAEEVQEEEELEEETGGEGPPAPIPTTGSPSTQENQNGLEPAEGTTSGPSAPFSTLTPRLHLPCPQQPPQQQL
Lysine-specific demethylase 5A, sequence (P29375 whole entry, the tested form may be a part): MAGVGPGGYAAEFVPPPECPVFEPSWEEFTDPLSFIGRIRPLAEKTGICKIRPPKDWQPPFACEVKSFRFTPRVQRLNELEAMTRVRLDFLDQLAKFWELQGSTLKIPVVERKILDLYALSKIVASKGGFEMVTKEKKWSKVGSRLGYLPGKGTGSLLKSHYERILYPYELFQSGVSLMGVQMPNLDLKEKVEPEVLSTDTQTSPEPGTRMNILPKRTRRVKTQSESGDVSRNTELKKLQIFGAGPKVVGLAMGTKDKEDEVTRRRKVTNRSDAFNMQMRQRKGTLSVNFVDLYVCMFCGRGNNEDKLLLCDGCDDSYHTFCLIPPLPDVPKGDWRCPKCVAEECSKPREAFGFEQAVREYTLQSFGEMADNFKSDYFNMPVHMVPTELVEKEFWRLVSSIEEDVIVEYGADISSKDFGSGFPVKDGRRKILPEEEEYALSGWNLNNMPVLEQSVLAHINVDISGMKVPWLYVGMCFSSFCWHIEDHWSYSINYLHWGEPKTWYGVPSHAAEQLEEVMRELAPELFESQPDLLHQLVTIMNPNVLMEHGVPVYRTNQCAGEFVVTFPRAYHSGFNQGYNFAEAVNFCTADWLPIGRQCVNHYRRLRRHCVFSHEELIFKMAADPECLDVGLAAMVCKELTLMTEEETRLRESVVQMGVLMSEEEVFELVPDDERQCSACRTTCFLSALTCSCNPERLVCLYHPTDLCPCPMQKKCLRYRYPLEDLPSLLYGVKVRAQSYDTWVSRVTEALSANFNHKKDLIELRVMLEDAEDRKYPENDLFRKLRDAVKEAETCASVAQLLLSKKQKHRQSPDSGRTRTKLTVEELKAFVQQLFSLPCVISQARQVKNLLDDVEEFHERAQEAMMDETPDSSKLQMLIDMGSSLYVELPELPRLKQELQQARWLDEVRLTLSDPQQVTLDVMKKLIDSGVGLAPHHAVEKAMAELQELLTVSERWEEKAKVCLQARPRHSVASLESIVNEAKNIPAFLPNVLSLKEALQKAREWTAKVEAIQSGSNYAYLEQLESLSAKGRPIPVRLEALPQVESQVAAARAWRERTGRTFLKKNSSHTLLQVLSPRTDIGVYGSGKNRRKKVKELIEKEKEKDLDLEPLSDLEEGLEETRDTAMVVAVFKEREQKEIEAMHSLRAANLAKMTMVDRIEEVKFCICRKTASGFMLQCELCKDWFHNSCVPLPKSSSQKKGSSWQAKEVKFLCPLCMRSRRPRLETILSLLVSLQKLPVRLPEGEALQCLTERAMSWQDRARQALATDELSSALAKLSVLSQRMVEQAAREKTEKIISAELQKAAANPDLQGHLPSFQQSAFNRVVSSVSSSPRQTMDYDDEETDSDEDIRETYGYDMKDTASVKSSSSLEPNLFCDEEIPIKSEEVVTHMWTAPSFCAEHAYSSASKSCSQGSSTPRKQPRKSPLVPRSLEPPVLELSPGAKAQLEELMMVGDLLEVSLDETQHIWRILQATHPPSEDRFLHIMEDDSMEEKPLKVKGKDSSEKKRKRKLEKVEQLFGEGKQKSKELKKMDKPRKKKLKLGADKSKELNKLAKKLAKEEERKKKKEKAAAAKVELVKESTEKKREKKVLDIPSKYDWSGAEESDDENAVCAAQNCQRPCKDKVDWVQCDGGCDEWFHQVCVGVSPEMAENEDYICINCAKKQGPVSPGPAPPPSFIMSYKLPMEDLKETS

In the case of `CCCCCCN(C)Cc1ccc(-c2[nH]c3c(C#N)cnn3c(=O)c2C(C)C)cc1`, the “growth inhibition (GI)” value in test [1] is “Active”. Moreover, the inhibition in test [2] came out at 61.5%. In test [3], this compound displayed a GI50 of 40000 nM. Further, the results for the IC50 in test [4] and in test [5] were 22.7 nM and 5.84 nM, respectively.

`CC(C)c1c(-c2ccccc2)[nH]c2c(C#N)cnn2c1=O`: the “growth inhibition (GI)” value in test [1] was “inactive”. The compound further yielded an inhibition in test [2] of 31.9%. In addition, the 50% growth inhibitory concentration (GI50) in test [3] is above 50000 nM. Moreover, the IC50 in test [5] was found to be 3010 nM.

`CCCCCN(C)CCCCC(=O)N(O)CCC(=O)O` had an inhibition in test [2] of 30.1%. In addition, the figures for the IC50 in test [4] and in test [5] were 2700 nM and 28900 nM, respectively.

In the case of `CCCCCCN(C)CCc1ccc(-c2[nH]c3c(C#N)cnn3c(=O)c2C(C)C)cc1`, in test [1], the “growth inhibition (GI)” value was “Active”. The compound further showed a 50% growth inhibitory concentration (GI50) in test [3] of 29600 nM. Also, the IC50 was found to be 4.37 nM in test [4] and 6.24 nM in test [5].
